Assay results from the array DNA melting data of Ke et al. (doi:10.1101/2024.01.08.574731).

Experiments:
[1] = folding enthalpy; higher = less favourable; fluorescence melt of hairpins on a sequencing array, two-state fit; settings: sodium 0.088 M
How it was run: (§1)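 Bootstrapped two-state fits yielded melting temperature and folding enthalpy for library hairpins. Cy3 fluorescence, with annealed Cy3 and quencher oligos, was imaged on a sequenced MiSeq flow cell in 50 mM Na-HEPES pH 8.0, 25 mM NaCl in 2.5 °C steps up to 60 °C, and normalised to pre-quench Cy3 and to control constructs. Four replicates were combined by inverse variance, and fitted temperatures were raised by 9.35 °C to match UV melts.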

[2] = melting temperature; fluorescence melt of hairpins on a sequencing array, two-state fit, raised by 9.35 °C to match UV melts; settings: sodium 0.088 M
How it was run: as §1

Sequence | folding enthalpy [1] | Tm [2]
GATATGGGAAACCGTATC ((((.((....)).)))) | -32 kcal/mol | 43 °C
GATATTGAAAAATATC ((((((....)))))) | -22.6 kcal/mol | 37 °C
GATATTGCGAAAGCAATC (((..(((....)))))) | -8.38 kcal/mol | 35.4 °C
GATATTGGAAACAATATC (((((((....))))))) | -45.2 kcal/mol | 48.8 °C
GATCAAAAACTTGATC ((((((....)))))) | -26.5 kcal/mol | 34.9 °C
GATCAAAACTTTGATC ((((((....)))))) | -35.9 kcal/mol | 46.6 °C
GATCAAAAGCTTGATC ((((((....)))))) | -25.6 kcal/mol | 38 °C
GATCAAAATCTTGATC ((((((....)))))) | -27.8 kcal/mol | 39.9 °C
GATCAAACAGTTGATC ((((((....)))))) | -25.8 kcal/mol | 38.5 °C
GATCAAACCCTTGATC ((((((....)))))) | -33.4 kcal/mol | 42.7 °C
GATCAAACGTTGATC ((((((...)))))) | -28.1 kcal/mol | 39.5 °C
GATCAAAGCTTGATC ((((((...)))))) | -28.1 kcal/mol | 40.1 °C
GATCAAATCATTGATC ((((((....)))))) | -32.8 kcal/mol | 41.8 °C
GATCAAATGTTTGATC ((((((....)))))) | -34.6 kcal/mol | 45.1 °C
GATCAAATTCTTGATC ((((((....)))))) | -32.6 kcal/mol | 41.4 °C
GATCAAATTTTGATC ((((((...)))))) | -31.4 kcal/mol | 43 °C
GATCAACACATTGATC ((((((....)))))) | -36.9 kcal/mol | 44.9 °C
GATCAACACGTTGATC ((((((....)))))) | -40.2 kcal/mol | 53.6 °C
GATCAACACTTGATC ((((((...)))))) | -31.6 kcal/mol | 40.5 °C
GATCAACAGCTTGATC ((((((....)))))) | -29.1 kcal/mol | 39.5 °C
GATCAACATCTTGATC ((((((....)))))) | -28.1 kcal/mol | 41.5 °C
GATCAACATGTTGATC ((((((....)))))) | -56.2 kcal/mol | 54.7 °C
GATCAACATTTTGATC ((((((....)))))) | -31.1 kcal/mol | 42.6 °C
GATCAACCCCTTGATC ((((((....)))))) | -35.2 kcal/mol | 45.5 °C

Sequence | folding enthalpy [1] | Tm [2]
GATCAACCTTTTGATC ((((((....)))))) | -29.7 kcal/mol | 41.8 °C
GATCAACGGTTTGATC ((((((....)))))) | -30.1 kcal/mol | 40.9 °C
GATCAACGTCTTGATC ((((((....)))))) | -30.9 kcal/mol | 42.6 °C
GATCAACTAATTGATC ((((((....)))))) | -28.4 kcal/mol | 40.8 °C
GATCAACTATTTGATC ((((((....)))))) | -31.5 kcal/mol | 42.4 °C
GATCAACTGTTGATC ((((((...)))))) | -36.1 kcal/mol | 44.2 °C
GATCAACTTCTTGATC ((((((....)))))) | -30 kcal/mol | 43.9 °C
GATCAAGAGGTTGATC ((((((....)))))) | -24.2 kcal/mol | 37.9 °C
GATCAAGATTTGATC ((((((...)))))) | -29.6 kcal/mol | 40.7 °C
GATCAAGCATTGATC ((((((...)))))) | -47.9 kcal/mol | 52.1 °C
GATCAAGCCGTTGATC ((((((....)))))) | -29.4 kcal/mol | 46.5 °C
GATCAAGCTGTTGATC ((((((....)))))) | -31.2 kcal/mol | 42.7 °C
GATCAAGGCCTTGATC ((((((....)))))) | -51.6 kcal/mol | 55 °C
GATCAAGGGGTTGATC ((((((....)))))) | -29.4 kcal/mol | 42.8 °C
GATCAAGGTTTGATC ((((((...)))))) | -28.5 kcal/mol | 42.4 °C
GATCAAGTACTTGATC ((((((....)))))) | -45.2 kcal/mol | 51.9 °C
GATCAAGTCTTGATC ((((((...)))))) | -30.4 kcal/mol | 46.2 °C
GATCAAGTCTTTGATC ((((((....)))))) | -43.8 kcal/mol | 48.9 °C
GATCAAGTTCTTGATC ((((((....)))))) | -38.6 kcal/mol | 49.7 °C
GATCAATAAGTTGATC ((((((....)))))) | -33.7 kcal/mol | 44.4 °C
GATCAATAATTTGATC ((((((....)))))) | -34.8 kcal/mol | 43.2 °C
GATCAATAGATTGATC ((((((....)))))) | -31 kcal/mol | 42.5 °C
GATCAATAGGTTGATC ((((((....)))))) | -34.3 kcal/mol | 45.1 °C
GATCAATATATTGATC ((((((....)))))) | -47.1 kcal/mol | 49.1 °C

Sequence | folding enthalpy [1] | Tm [2]
GATCAATCATTGATC ((((((...)))))) | -27.1 kcal/mol | 42 °C
GATCAATCCTTTGATC ((((((....)))))) | -39.3 kcal/mol | 48.6 °C
GATCAATCGATTGATC ((((((....)))))) | -53.5 kcal/mol | 51.3 °C
GATCAATCGCTTGATC ((((((....)))))) | -44.9 kcal/mol | 45.5 °C
GATCAATCTTTGATC ((((((...)))))) | -28.2 kcal/mol | 44.6 °C
GATCAATGAGTTGATC ((((((....)))))) | -37.1 kcal/mol | 48.4 °C
GATCAATGATTGATC ((((((...)))))) | -29.9 kcal/mol | 40.6 °C
GATCAATGTTTGATC ((((((...)))))) | -30.8 kcal/mol | 43.8 °C
GATCAATTAATTGATC ((((((....)))))) | -42 kcal/mol | 48.8 °C
GATCAATTAGTTGATC ((((((....)))))) | -35 kcal/mol | 45.6 °C
GATCAATTGCTTGATC ((((((....)))))) | -33.7 kcal/mol | 43.5 °C
GATCACAAAGTGATC ((((((...)))))) | -38.2 kcal/mol | 61 °C
GATCACAACTGTGATC ((((((....)))))) | -37.4 kcal/mol | 58.9 °C
GATCACAAGAGTGATC ((((((....)))))) | -33.1 kcal/mol | 54.5 °C
GATCACAAGTGTGATC ((((((....)))))) | -39 kcal/mol | 56.4 °C
GATCACACACGTGATC ((((((....)))))) | -35.8 kcal/mol | 57.9 °C
GATCACACCGTGATC ((((((...)))))) | -38.5 kcal/mol | 60.6 °C
GATCACACTGGTGATC ((((((....)))))) | -36.1 kcal/mol | 56.4 °C
GATCACAGTTGTGATC ((((((....)))))) | -35.7 kcal/mol | 60.4 °C
GATCACATAGGTGATC ((((((....)))))) | -39.1 kcal/mol | 55.8 °C
GATCACATAGTGATC ((((((...)))))) | -40 kcal/mol | 62.4 °C
GATCACATGCGTGATC ((((((....)))))) | -38.4 kcal/mol | 57.8 °C
GATCACCAAGTGATC ((((((...)))))) | -36.8 kcal/mol | 52.5 °C
GATCACCACTGTGATC ((((((....)))))) | -43.5 kcal/mol | 56.1 °C
